In brackets after ≈: the same amount, converted by molar mass.
Tests used:
Assay type in all cases: functional
Candida tropicalis = assay: Antifungal activity against Candida tropicalis by micro-broth dilution method
Method in brief: (§1)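 MIC80 determined by broth microdilution following NCCLS methods. C. albicans SC5314 and Y0109 and C. neoformans BLS108 served as quality-control strains and were included in every assay. Fluconazole, itraconazole, voriconazole and amphotericin B were run as positive controls.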

Trichophyton rubrum = assay: Antifungal activity against Trichophyton rubrum by micro-broth dilution method; method in brief: as §1
Aspergillus fumigatus = assay: Antifungal activity against Aspergillus fumigatus by micro-broth dilution method; method in brief: as §1
Candida parapsilosis = assay: Antifungal activity against Candida parapsilosis by micro-broth dilution method; settings: Lodderomyces parapsilosis; method in brief: as §1
Candida albicans [1] = assay: Antifungal activity against Candida albicans SC5314 by micro-broth dilution method; method in brief: as §1
Cryptococcus neoformans = assay: Antifungal activity against Cryptococcus neoformans BLS108 by micro-broth dilution method; method in brief: as §1
Kluyveromyces marxianus = assay: Antifungal activity against Candida kefyr by micro-broth dilution method
Candida albicans [2] = assay: Antifungal activity against Candida albicans Y0109 by micro-broth dilution method; method in brief: as §1

Row | Compound | MIC80 (Candida tropicalis) [µg/mL] | MIC80 (Trichophyton rubrum) [µg/mL] | MIC80 (Aspergillus fumigatus) [µg/mL] | MIC80 (Candida parapsilosis) [µg/mL] | MIC80 (Candida albicans [1]) [µg/mL] | MIC80 (Cryptococcus neoformans) [µg/mL] | MIC80 (Kluyveromyces marxianus) [µg/mL] | MIC80 (Candida albicans [2]) [µg/mL]
1 | O=C(/C=C/c1ccc(Cl)cc1)Nc1ccc(-n2cnn(CC(O)(Cn3cncn3)c3ccc(F)cc3F)c2=O)cc1 (single isomer, unassigned) | > 64 | > 64 | > 64 | > 64 | 4 (≈ 6.92 µM) | > 64 | > 64 | 16 (≈ 27.7 µM)
2 | O=C(Nc1ccc(-n2cnn(CC(O)(Cn3cncn3)c3ccc(F)cc3F)c2=O)cc1)c1ccc(Cl)cc1 (single isomer, unassigned) | 1 (≈ 1.81 µM) | > 64 | > 64 | 1 (≈ 1.81 µM) | 1 (≈ 1.81 µM) | 0.0625 (≈ 0.113 µM) | 1 (≈ 1.81 µM) | 1 (≈ 1.81 µM)
3 | COc1ccc(OC)c(/C=C/C(=O)Nc2ccc(-n3cnn(CC(O)(Cn4cncn4)c4ccc(F)cc4F)c3=O)cc2)c1 (single isomer, unassigned) | > 64 | > 64 | > 64 | 1 (≈ 1.66 µM) | 1 (≈ 1.66 µM) | > 64 | > 64 | 16 (≈ 26.5 µM)
4 | O=C(Nc1ccc(-n2cnn(CC(O)(Cn3cncn3)c3ccc(F)cc3F)c2=O)cc1)c1cccc(Cl)c1 (single isomer, unassigned) | 1 (≈ 1.81 µM) | > 64 | > 64 | 0.00024 (≈ 0.000435 µM) | 0.00024 (≈ 0.000435 µM) | 16 (≈ 29 µM) | 4 (≈ 7.25 µM) | 0.00024 (≈ 0.000435 µM)
5 | O=C(/C=C/c1ccc([N+](=O)[O-])cc1)Nc1ccc(-n2cnn(CC(O)(Cn3cncn3)c3ccc(F)cc3F)c2=O)cc1 (single isomer, unassigned) | > 64 | > 64 | > 64 | 1 (≈ 1.7 µM) | > 64 | > 64 | > 64 | > 64
6 | C[C@@H](c1ncncc1F)[C@](O)(Cn1cncn1)c1ccc(F)cc1F [VORICONAZOLE] | 0.0039 (≈ 0.0112 µM) | 0.0156 (≈ 0.0447 µM) | 0.0039 (≈ 0.0112 µM) | 0.0039 (≈ 0.0112 µM) | 0.0039 (≈ 0.0112 µM) | 0.0039 (≈ 0.0112 µM) | 0.0039 (≈ 0.0112 µM) | 0.0039 (≈ 0.0112 µM)
7 | CC(C)(C)c1ccc(C(=O)Nc2ccc(-n3cnn(CC(O)(Cn4cncn4)c4ccc(F)cc4F)c3=O)cc2)cc1 (single isomer, unassigned) | 0.25 (≈ 0.436 µM) | 4 (≈ 6.97 µM) | > 64 | 0.0625 (≈ 0.109 µM) | 0.0625 (≈ 0.109 µM) | 64 (≈ 112 µM) | > 64 | 1 (≈ 1.74 µM)
8 | CCCCCc1ccc(C(=O)Nc2ccc(-n3cnn(CC(O)(Cn4cncn4)c4ccc(F)cc4F)c3=O)cc2)cc1 (single isomer, unassigned) | > 64 | > 64 | > 64 | > 64 | 4 (≈ 6.81 µM) | > 64 | > 64 | > 64
9 | O=C(Nc1ccc(-n2cnn(CC(O)(Cn3cncn3)c3ccc(F)cc3F)c2=O)cc1)c1ccc(OC(F)(F)F)cc1 (single isomer, unassigned) | 64 (≈ 106 µM) | 4 (≈ 6.65 µM) | > 64 | 1 (≈ 1.66 µM) | 0.25 (≈ 0.416 µM) | > 64 | > 64 | 1 (≈ 1.66 µM)
10 | O=C(/C=C/c1cccc(F)c1)Nc1ccc(-n2cnn(CC(O)(Cn3cncn3)c3ccc(F)cc3F)c2=O)cc1 (single isomer, unassigned) | > 64 | > 64 | > 64 | 16 (≈ 28.5 µM) | 16 (≈ 28.5 µM) | > 64 | > 64 | 16 (≈ 28.5 µM)
11 | O=C(Nc1ccc(-n2cnn(CC(O)(Cn3cncn3)c3ccc(F)cc3F)c2=O)cc1)c1ccccc1F (single isomer, unassigned) | 0.0625 (≈ 0.117 µM) | 16 (≈ 29.9 µM) | > 64 | 0.0156 (≈ 0.0291 µM) | 0.0625 (≈ 0.117 µM) | 64 (≈ 120 µM) | 1 (≈ 1.87 µM) | 4 (≈ 7.47 µM)
12 | CCCCc1ccc(C(=O)Nc2ccc(-n3cnn(CC(O)(Cn4cncn4)c4ccc(F)cc4F)c3=O)cc2)cc1 (single isomer, unassigned) | 0.25 (≈ 0.436 µM) | > 64 | > 64 | 0.0625 (≈ 0.109 µM) | 0.0156 (≈ 0.0272 µM) | > 64 | > 64 | 0.0156 (≈ 0.0272 µM)
13 | O=C(/C=C/c1ccc(F)cc1)Nc1ccc(-n2cnn(CC(O)(Cn3cncn3)c3ccc(F)cc3F)c2=O)cc1 (single isomer, unassigned) | > 64 | > 64 | > 64 | > 64 | > 64 | > 64 | > 64 | > 64
14 | OC(Cn1cncn1)(Cn1cncn1)c1ccc(F)cc1F [FLUCONAZOLE] | 1 (≈ 3.27 µM) | 1 (≈ 3.27 µM) | > 64 | 0.25 (≈ 0.816 µM) | 0.25 (≈ 0.816 µM) | 1 (≈ 3.27 µM) | 4 (≈ 13.1 µM) | 0.25 (≈ 0.816 µM)
15 | CCCc1ccc(C(=O)Nc2ccc(-n3cnn(CC(O)(Cn4cncn4)c4ccc(F)cc4F)c3=O)cc2)cc1 (single isomer, unassigned) | 1 (≈ 1.79 µM) | > 64 | > 64 | 4 (≈ 7.15 µM) | 0.0039 (≈ 0.00697 µM) | > 64 | > 64 | 1 (≈ 1.79 µM)
16 | O=C(Nc1ccc(-n2cnn(CC(O)(Cn3cncn3)c3ccc(F)cc3F)c2=O)cc1)c1cccc(Br)c1 (single isomer, unassigned) | 16 (≈ 26.8 µM) | > 64 | > 64 | 16 (≈ 26.8 µM) | 4 (≈ 6.71 µM) | > 64 | 64 (≈ 107 µM) | 16 (≈ 26.8 µM)
17 | N#Cc1cccc(/C=C/C(=O)Nc2ccc(-n3cnn(CC(O)(Cn4cncn4)c4ccc(F)cc4F)c3=O)cc2)c1 (single isomer, unassigned) | 64 (≈ 113 µM) | > 64 | > 64 | 16 (≈ 28.1 µM) | 16 (≈ 28.1 µM) | > 64 | > 64 | 16 (≈ 28.1 µM)
18 | O=C(Nc1ccc(-n2cnn(CC(O)(Cn3cncn3)c3ccc(F)cc3F)c2=O)cc1)c1ccc(Cl)cc1Cl (single isomer, unassigned) | 0.25 (≈ 0.426 µM) | > 64 | > 64 | 0.0156 (≈ 0.0266 µM) | 0.0625 (≈ 0.107 µM) | > 64 | 4 (≈ 6.82 µM) | 0.0625 (≈ 0.107 µM)
19 | O=C(Nc1ccc(-n2cnn(CC(O)(Cn3cncn3)c3ccc(F)cc3F)c2=O)cc1)c1ccccc1Br (single isomer, unassigned) | 4 (≈ 6.71 µM) | > 64 | > 64 | 1 (≈ 1.68 µM) | 1 (≈ 1.68 µM) | 16 (≈ 26.8 µM) | > 64 | 4 (≈ 6.71 µM)
20 | COc1ccc(C(=O)Nc2ccc(-n3cnn(CC(O)(Cn4cncn4)c4ccc(F)cc4F)c3=O)cc2)cc1 (single isomer, unassigned) | 4 (≈ 7.31 µM) | > 64 | > 64 | 1 (≈ 1.83 µM) | 1 (≈ 1.83 µM) | > 64 | 16 (≈ 29.2 µM) | 1 (≈ 1.83 µM)

From ChEMBL document CHEMBL1806394, “Synthesis, in vitro evaluation and molecular docking studies of new triazole derivatives as antifungal agents” (2011)
